Reference: ChEMBL document CHEMBL5674889, “Enhanced JunD/RSK3 signalling due to loss of BRD4/FOXD3/miR-548d-3p axis determines BET inhibition resistance” (2020)
Calls of active or inactive are those of the source. No cut-off for these calls is given here.

What was measured:
BT-549 [1] = assay: Induction of apoptosis in human BT-549 cells in the presence of osimertinib at 1 uM by flow cytometry analysis; type: functional, cell-based
How it was run: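 Cells given JQ1 and/or osimertinib, then stained with Annexin V-FITC plus propidium iodide (10 min, room temperature, dark; 1 × 10^6 cells/ml in binding buffer after two PBS washes) and analysed by flow cytometry; one-way ANOVA.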

BT-549 [2] = assay: Antiproliferative activity in human FOXD3-knockdown BT-549 cells co-silenced with shRNA of JUND assessed as cell growth at 1 uM by CCK-8 assay; type: functional, cell-based
MDA-MB-231 [3] = assay: Effect on JUND dependent RPS6KA2 transcription in human JUND-knockdown MDA-MB-231 cells assessed reduction in transcription level at 1 uM by ChIP-RT-PCR analysis; type: functional, cell-based
How it was run: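 ChIP-qPCR used ~1 × 10^6 cross-linked JUND-knockdown or control cells treated with DMSO or 1 μM for 6 h. Immunoprecipitated DNA was quantified by real-time PCR with primers specific to the RPS6KA2 enhancer. Non-specific primers downstream of the gene 3′ end served as control.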

BT-549 [4] = assay: Antiproliferative activity in human BT-549 cells assessed as cell growth inhibition for 48 hrs in the presence of […] at 1 uM by CCK-8 assay; type: functional, cell-based
MDA-MB-231 [5] = assay: Antiproliferative activity in human JUND-overexpressing MDA-MB-231 cells assessed as tumor sphere formation at 1 uM by Tumor sphere assay; type: functional, cell-based
MDA-MB-231 [6] = assay: Antiproliferative activity in human MDA-MB-231 cells assessed as cell growth in the presence of EAI045 at 1 uM by CellTiter-Glo luminescent cell viability assay; type: functional, cell-based
How it was run: (§1)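 BLBC cells seeded at 3000/well, adhered overnight, then exposed to JQ1 (1 μM) with or without an EGFR inhibitor (1 μM) for 48 h; control and RPS6KA2-shRNA clones tested. Viability by CellTiter-Glo luminescence, background-subtracted and normalized to DMSO-treated control; triplicates, mean ± SD, one-way ANOVA against JQ1 alone.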

MDA-MB-231 [7] = assay: Inhibition of FOXD3/-BRD4 protein-protein interaction in human MDA-MB-231 cells at 1 uM by Co-immunoprecipitation analysis; type: cell-based
How it was run: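 Endogenous FOXD3 or BRD4 pulled down from MDA-MB-231 lysates with specific antibodies; partner detected by western blot.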

BT-549 [8] = assay: Antiproliferative activity in human BT-549 cells assessed as cell growth for 48 hrs in the presence of osimertinib at 1 uM by CCK-8 assay; type: functional, cell-based
How it was run: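 Cells seeded 3000/well, adhered overnight, treated with JQ1 (1 μM) with or without osimertinib (1 μM) for 48 h; growth by CCK-8 kit, normalized to DMSO-treated control; triplicates, mean ± SD, one-way ANOVA.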

MDA-MB-231 [9] = assay: Downregulation of miR-548d-3p expression in human MDA-MB-231 cells at 1 uM by real-time PCR analysis; type: functional, cell-based
BT-549 [10] = assay: Antiproliferative activity in human JunD-overexpressing BT-549 cells assessed as cell growth in the presence of osimertinib at 1 uM by CCK-8 assay; type: functional, cell-based
MDA-MB-231 [11] = assay: Antiproliferative activity in human MDA-MB-231 cells assessed as cell growth in the presence of erlotinib at 1 uM by CellTiter-Glo luminescent cell viability assay; type: functional, cell-based; how it was run: as §1
HEK-293T = assay: Effect on human HEK293T cells transfected with FOXD3 assessed as decrease in luciferase activity at 1 uM for 6 hrs by Luciferase reporter assay; type: functional, cell-based
MDA-MB-231 [12] = assay: Antitumor activity against human MDA-MB-231 cells xenografted in BALB/c nude mouse model assessed as reduction of tumor size in the presence of osimertinib at 35 mg/kg/day, sc administered every 2 days for 30 days; type: functional, organism-based; conditions: time 30.0 day
How it was run: (§2)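 MDA-MB-231 xenografts used 1 × 10^6 cells injected subcutaneously into female BALB/c nude mice (4–6 weeks). Animals were split into four groups (n = 7) at ~100 mm3: vehicle, osimertinib 10 mg/kg, 35 mg/kg agent, or the combination, each given every 2 days. Volume was measured by calliper as length × width²/2; tumours were weighed at end.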

MDA-MB-231 [13] = assay: Effect on JUND dependent RPS6KA2 transcription in human JUND-knockdown MDA-MB-231 cells assessed reduction in transcription level at 1 uM by EMSA analysis; type: functional, cell-based
MDA-MB-231 [14] = assay: Effect on human RPS6KA2 knockdown MDA-MB-231 cells assessed as RSK3 protein expression at 1 uM for 24 hrs by Western blot analysis; type: functional, cell-based
MDA-MB-231 [15] = assay: Induction of apoptosis in human MDA-MB-231 cells over expressing RSK3 assessed as late apoptotic cells at 1 uM by Annexin V-FITC flow cytometric analysis (reference value: 1.45%); type: functional
How it was run: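 Stable clones (vector, RSK3-overexpressing or RPS6KA2-knockdown) treated ± JQ1 1 μM. Cells washed twice in PBS, resuspended at 1 × 10^6 cells/ml in binding buffer, stained with Annexin V-FITC and propidium iodide for 10 min at room temperature in the dark, then read by flow cytometry. Three independent experiments; one-way ANOVA.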

BT-549 [16] = assay: Downregulation of miR-548d-3p expression in human BT-549 cells at 1 uM by real-time PCR analysis; type: functional, cell-based
MDA-MB-231 [17] = assay: Effect on induction of RPS6KA2 transcription in human MDA-MB-231 cells assessed as JunD protein expression at 1 uM for 24 hrs by Western blot analysis; type: functional, cell-based
MDA-MB-231 [18] = assay: Antiproliferative activity in human MDA-MB-231 cells assessed as cell growth inhibition for 48 hrs in the presence of […] at 1 uM by CCK-8 assay; type: functional, cell-based
MDA-MB-231 [19] = assay: Antiproliferative activity in human MDA-MB-231 cells assessed as cell growth in the presence of gefitinib at 1 uM by CellTiter-Glo luminescent cell viability assay; type: functional, cell-based; how it was run: as §1
MDA-MB-231 [20] = assay: Effect on induction of RPS6KA2 transcription in human MDA-MB-231 cells assessed as enhanced luciferase activity at 1 uM for 6 hrs by Luciferase reporter assay; type: functional, cell-based
How it was run: (§3)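 Control or JunD-shRNA BLBC cells were transfected with the RPS6KA2 enhancer luciferase reporter (FuGene 6, 24 h) and then treated with DMSO or JQ1 1 μM for 6 h. Dual-luciferase read-out given as fold induction over vector control. Three experiments in triplicate.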

BT-549 [21] = assay: Effect on induction of RPS6KA2 transcription in human BT-549 cells assessed as enhanced luciferase activity at 1 uM for 6 hrs by Luciferase reporter assay; type: functional, cell-based; how it was run: as §3
MDA-MB-231 [22] = assay: Effect on human MDA-MB-231 cells assessed as RSK3 […] expression at 1 uM for 24 hrs by Western blot analysis; type: functional, cell-based
BT-549 [23] = assay: Antiproliferative activity in human BT-549 cells assessed as cell growth in the presence of osimertinib at 1 uM by CellTiter-Glo luminescent cell viability assay; type: functional, cell-based; how it was run: as §1
BT-474 = assay: Antiproliferative activity in human FOXD3-overexpressing BT-474 cells assessed as cell growth at 1 uM by CCK-8 assay; type: functional, cell-based
MDA-MB-231 [24] = assay: Antitumor activity against human MDA-MB-231 cells xenografted in BALB/c nude mouse model assessed as reduction of tumor weight in the presence of osimertinib at 35 mg/kg/day, sc administered every 2 days for 30 days; type: functional, organism-based; conditions: time 30.0 day; how it was run: as §2

Cc1sc2c(c1C)C(c1ccc(Cl)cc1)=N[C@@H](CC(=O)OC(C)(C)C)c1nnc(C)n1-2
Activity (BT-549 [1]): Active | Activity (BT-549 [2]): Active | Activity (MDA-MB-231 [3]): Active | Activity (BT-549 [4]): Active | Activity (MDA-MB-231 [5]): Active | Activity (MDA-MB-231 [6]): Active | inhibition (MDA-MB-231 [7]): Active | Activity (BT-549 [8]): Active | Activity (MDA-MB-231 [9]): Active | Activity (BT-549 [10]): Active | Activity (MDA-MB-231 [11]): Active | Activity (HEK-293T): Active | Activity (MDA-MB-231 [12]): Active | Activity (MDA-MB-231 [13]): Active | Activity (MDA-MB-231 [14]): Active | Activity (MDA-MB-231 [15]): 2.9% | Activity (BT-549 [16]): Active | Activity (MDA-MB-231 [17]): Active | Activity (MDA-MB-231 [18]): Active | Activity (MDA-MB-231 [19]): Active | Activity (MDA-MB-231 [20]): Active | Activity (BT-549 [21]): Active | Activity (MDA-MB-231 [22]): Active | Activity (BT-549 [23]): Active | Activity (BT-474): Active | Activity (MDA-MB-231 [24]): Active
